Laboratory results reported in ChEMBL document CHEMBL3351654, “Synthesis, biological evaluation, and 3D QSAR study of 2-methyl-4-oxo-3-oxetanylcarbamic acid esters as N-acylethanolamine acid amidase (NAAA) inhibitors” (J Med Chem, 2014).

molecular target: T1, N-acylethanolamine-hydrolyzing acid amidase (Rattus norvegicus, UniProt Q5KTC7); assay: Inhibition of NAAA in Sprague-Dawley rat lung assessed as inhibition of hydrolysis of 10-cis-heptadecenoylethanolamide by UPLC/MS method; conditions: read-out: IC50
T1 sequence (Q5KTC7 whole entry): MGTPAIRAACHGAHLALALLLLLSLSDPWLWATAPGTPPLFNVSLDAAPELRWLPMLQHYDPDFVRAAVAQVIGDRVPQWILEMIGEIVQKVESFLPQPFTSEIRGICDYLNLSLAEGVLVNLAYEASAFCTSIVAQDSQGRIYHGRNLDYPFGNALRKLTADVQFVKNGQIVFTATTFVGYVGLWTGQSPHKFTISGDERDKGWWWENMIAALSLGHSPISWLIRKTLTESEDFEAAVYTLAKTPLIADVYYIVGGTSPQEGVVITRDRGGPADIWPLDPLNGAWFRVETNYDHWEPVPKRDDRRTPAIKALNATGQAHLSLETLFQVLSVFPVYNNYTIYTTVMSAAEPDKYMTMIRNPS
How it was run: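 Native NAAA enzyme prepared from rat lungs, not a recombinant construct. The substrate, 10-cis-heptadecenoylethanolamide, is an unnatural fatty acid ethanolamide. Inhibition of its hydrolysis was measured, and the median inhibitory concentration (IC50) was reported.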

Point of comparison: C[C@@H]1OC(=O)[C@@H]1NC(=O)OCCCCCCCc1ccccc1, IC50 39 nM. Against it:
- C[C@@H]1OC(=O)[C@@H]1NC(=O)OCc1ccccc1 — 54-fold higher, 2090 nM
- C[C@@H]1OC(=O)[C@@H]1NC(=O)OC(C)(C)C — 160-fold higher, 6350 nM
- CCCCCOC(=O)N[C@H]1C(=O)O[C@H]1C — 19-fold higher, 760 nM
- C[C@@H]1OC(=O)[C@@H]1NC(=O)OCCCCCc1ccc(F)cc1 — 6.2-fold higher, 240 nM
- C[C@@H]1OC(=O)[C@@H]1NC(=O)OCCCCCl — 7.4-fold higher, 288 nM
- CCCCC1(OC(=O)N[C@H]2C(=O)O[C@H]2C)COC1 — 96-fold higher, 3760 nM
- C[C@@H]1OC(=O)[C@@H]1NC(=O)OC1(CCCCc2ccccc2)COC1 — 13-fold higher, 520 nM
- C[C@@H]1OC(=O)[C@@H]1NC(=O)OCC#Cc1ccccc1 — 1.9-fold lower, 20 nM
- C[C@@H]1OC(=O)[C@@H]1NC(=O)OCc1ccc(-c2ccsc2)cc1 — 1.8-fold lower, 22 nM
- C[C@@H]1OC(=O)[C@@H]1NC(=O)OCc1ccc(C2CCCCC2)cc1 — 5.6-fold lower, 7 nM
- C[C@@H]1OC(=O)[C@@H]1NC(=O)OCc1ccc(-c2ccc(F)cc2)cc1 — 3.5-fold lower, 11 nM
- Cc1ccc(-c2ccc(COC(=O)N[C@H]3C(=O)O[C@H]3C)cc2)cc1 — within 1.5-fold, 29 nM
- C[C@@H]1OC(=O)[C@@H]1NC(=O)OCc1ccc(-c2ccc(C(F)(F)F)cc2)cc1 — within 1.5-fold, 36 nM
- C[C@@H]1OC(=O)[C@@H]1NC(=O)OCc1ccc(OC2CCCCC2)cc1 — 1.7-fold lower, 23 nM
- C[C@@H]1OC(=O)[C@@H]1NC(=O)OCc1ccc2c(c1)OCO2 — 4.5-fold higher, 176 nM
- CCCCc1ccc(COC(=O)N[C@H]2C(=O)O[C@H]2C)cc1 — 2.6-fold lower, 15 nM
- C[C@@H]1OC(=O)[C@@H]1NC(=O)OCc1ccc(C(C)(C)C)cc1 — 1.8-fold lower, 22 nM
- C[C@@H]1OC(=O)[C@@H]1NC(=O)OCc1ccc(-c2sccc2Br)cc1 — within 1.5-fold, 28 nM
- Cc1ccc2sc(COC(=O)N[C@H]3C(=O)O[C@H]3C)cc2c1 — 3-fold lower, 13 nM
- CCCCCCCC#CCOC(=O)N[C@H]1C(=O)O[C@H]1C — 2-fold higher, 77 nM

same assay, conditions: read-out: pIC50 (converted)

Point of comparison: CCCCCCCOC(=O)N[C@H]1C(=O)O[C@H]1C, IC50 44.7 nM. Against it:
- C[C@@H]1OC(=O)[C@@H]1NC(=O)OCCCCCc1ccccc1 — within 1.5-fold, 52.5 nM
- C[C@@H]1OC(=O)[C@@H]1NC(=O)OC(C)(C)CCCCc1ccccc1 — 7.1-fold higher, 316 nM
- C[C@@H]1OC(=O)[C@@H]1NC(=O)OCc1ccc(-c2ccccc2)cc1 — 6.2-fold lower, 7.24 nM
- C[C@@H]1OC(=O)[C@@H]1NC(=O)OCCCc1ccccc1 — 1.9-fold higher, 85.1 nM
- C[C@@H]1OC(=O)[C@@H]1NC(=O)OCCCOCc1ccccc1 — within 1.5-fold, 51.3 nM
- C[C@@H]1OC(=O)[C@@H]1NC(=O)OCCOCCc1ccccc1 — 3.3-fold higher, 148 nM
- C[C@@H]1OC(=O)[C@@H]1NC(=O)OCc1ccc(-c2ccsc2)cc1 — 2.1-fold lower, 20.9 nM
